Laboratory results: PMC3313489 (European journal of lipid science and technology : EJLST, 2011)
Where two headings read alike, the source gives them in different places.

Legend:
PMPMEase [1] = target: T1, PMPMEase (Sus scrofa, UniProt Q29550); assay: PMPMEase enzyme assay with RD-PNB substrate; assay type: biochemical, porcine; settings: for decrease in PMPMEase inhibitory potency relative to AA: from IC50 values, AA as comparator
T1 sequence (Q29550 19-566): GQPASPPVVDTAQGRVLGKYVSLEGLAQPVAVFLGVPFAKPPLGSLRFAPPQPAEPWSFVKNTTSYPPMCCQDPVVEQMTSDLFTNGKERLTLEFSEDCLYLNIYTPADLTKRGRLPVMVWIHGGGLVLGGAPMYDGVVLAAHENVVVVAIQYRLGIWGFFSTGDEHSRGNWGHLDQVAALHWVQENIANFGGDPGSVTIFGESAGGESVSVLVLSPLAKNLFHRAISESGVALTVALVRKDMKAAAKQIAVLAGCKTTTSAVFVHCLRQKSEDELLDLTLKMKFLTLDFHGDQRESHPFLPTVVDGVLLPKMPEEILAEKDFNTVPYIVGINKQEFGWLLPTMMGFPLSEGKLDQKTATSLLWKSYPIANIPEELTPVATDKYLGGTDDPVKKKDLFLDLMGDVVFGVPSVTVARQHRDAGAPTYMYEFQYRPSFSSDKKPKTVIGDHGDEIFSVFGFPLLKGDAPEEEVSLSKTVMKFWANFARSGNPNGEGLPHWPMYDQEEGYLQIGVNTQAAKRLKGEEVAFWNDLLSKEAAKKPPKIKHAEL

[2] = system: Human neuroblastoma SH-SY5Y cells; assay: Cell viability, resazurin reduction; assay type: cell-based; settings: for degeneration of the cells: 10 μM (printed for AA), 72 h, Figure 4C
PMPMEase [3] = target: T2, PMPMEase (Homo sapiens, UniProt P23141); assay: PMPMEase activity in lysates of FFA-treated SH-SY5Y cells; assay type: cell-based; settings: DMSO-induced degenerated cells, non-specific cytotoxic agent
T2 sequence (P23141 18-567): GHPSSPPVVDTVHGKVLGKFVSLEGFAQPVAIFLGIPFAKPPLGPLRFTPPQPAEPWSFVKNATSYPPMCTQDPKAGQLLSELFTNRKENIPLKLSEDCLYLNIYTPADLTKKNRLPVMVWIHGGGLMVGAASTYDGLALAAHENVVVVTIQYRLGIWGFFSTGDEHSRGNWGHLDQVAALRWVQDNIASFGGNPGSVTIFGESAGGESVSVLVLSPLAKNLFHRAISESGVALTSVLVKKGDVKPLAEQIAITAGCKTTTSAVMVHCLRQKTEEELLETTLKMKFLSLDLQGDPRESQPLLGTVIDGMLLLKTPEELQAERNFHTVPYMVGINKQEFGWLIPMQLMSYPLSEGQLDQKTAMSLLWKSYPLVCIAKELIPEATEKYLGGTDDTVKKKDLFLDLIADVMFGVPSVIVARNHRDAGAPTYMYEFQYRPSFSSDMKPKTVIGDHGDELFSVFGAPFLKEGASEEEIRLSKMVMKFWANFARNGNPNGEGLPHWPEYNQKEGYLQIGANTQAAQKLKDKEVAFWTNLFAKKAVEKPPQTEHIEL
Method in brief: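 SH-SY5Y cells were seeded in 24-well plates at 5 × 10^5 and exposed to fatty acids (0–200 μM) or DMSO for 24 h, then lysed in medium with Triton X-100. Lysate was incubated at 37 °C with RD-PNB in 100 mM Tris-HCl, pH 7.4. Reactions were stopped with methanol on ice and spun, and product was measured by RP-HPLC (UV 260 nm). Means ± S.E.M.; ANOVA with Dunnett's test.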

[4] = purified PMPMEase 5 μg, RD-PNB 1 mM, 37°C, pH 7.4
[5] = purified PMPMEase 5 μg, RD-PNB 1 mM, 15 min pre-incubation, 37°C, pH 7.4

Row | Structure (SMILES) | IC50 (PMPMEase [1]) [µM] | Ki (PMPMEase [1]) [µM] | further results
1 | CCCCC[C@H](O)/C=C/[C@H]1C=CC(=O)[C@@H]1CCCCCCC(=O)O [Prostaglandin A1] | > 1000 | > 28 | –
2 | CCCCCCCC/C=C/CCCCCCCC(=O)O [Elaidic acid] | > 1000 | > 28 | –
3 | CCCCCC/C=C\CCCCCCCC(=O)O [Palmitoleic acid] | 37 | 1 | –
4 | CCCCCCCCCCCCCCCCCC(=O)O [Stearic acid] | > 1000 | > 28 | –
5 | CCCCCCCCCCCCCCCCCCCC(=O)O [Arachidic acid] | > 1000 | > 28 | effect on cell viability (in words) ([2]; 200 μM, 24 h exposure, listed as ARA): no effect on cell viability
6 | CC/C=C\C/C=C\C/C=C\CCCCCCCC(=O)O [Linolenic acid] | 22 | – | –
7 | CCCCC[C@H](O)/C=C/C1=C(CCCCCCC(=O)O)C(=O)CC1 [Prostaglandin B1] | 580 | – | –
8 | CCCCCCCCCCCC(=O)O [Lauric acid] | – | – | Ki (PMPMEase [1]; [4]): 6.5 µM; IC50 (PMPMEase [1]; [5]): 230 µM
9 | CCCCC/C=C\C/C=C\C/C=C\C/C=C\CCCC(=O)O [Arachidonic acid] | 6.6 | – | degeneration of the cells [2]: 99 ± 0.1%
10 | CCCCCCCC(=O)O [Octanoic acid] | > 1000 | > 28 | –
11 | CCCCCCCCCCCCCCCC(=O)O [Palmitic acid] | > 1000 | > 28 | –
12 | CCCCC[C@H](O)/C=C/[C@@H]1[C@@H](C/C=C\CCCC(=O)O)[C@@H](O)C[C@H]1O [Prostaglandin F2α] | > 1000 | > 28 | degeneration of the cells [2]: 19 ± 5.6%
13 | C[S+](C)[O-] [DMSO, dimethylsulfoxide] | – | – | loss of PMPMEase enzyme activity in degenerated cells (PMPMEase [3]): 49 ± 3%
14 | CCCCC[C@H](O)/C=C/[C@@H]1[C@@H](CCCCCCC(=O)O)[C@H](O)C[C@H]1O [Prostaglandin F1β] | – | – | Ki (PMPMEase [1]; [4]): > 28 µM; IC50 (PMPMEase [1]; [5]): > 1000 µM
15 | CCCCCCCCCCCCCC(=O)O [Myristic acid] | 100 | 2.8 | –
16 | CCCCCCCC/C=C\CCCCCCCCCCCC(=O)O [Erucic acid] | > 1000 | > 28 | –
17 | CCCCC[C@H](O)/C=C/[C@H]1[C@H](O)CC(=O)[C@@H]1C/C=C\CCCC(=O)O [Prostaglandin E2] | > 1000 | – | decrease in PMPMEase inhibitory potency relative to AA (PMPMEase [1]): > 150 fold; degeneration of the cells [2]: 34 ± 4.0%
18 | CC/C=C\C/C=C\C/C=C\C/C=C\C/C=C\CCCC(=O)O [Eicosapentaenoic acid] | 12 | – | –
19 | CCCCC/C=C\C/C=C\CCCCCCCC(=O)O [Linoleic acid] | 64 | 1.8 | –
20 | CCCCC[C@H](O)/C=C/[C@H]1[C@H](O)CC(=O)[C@@H]1CCCCCCC(=O)O [Prostaglandin E1] | > 1000 | – | –
21 | CC/C=C\C/C=C\C/C=C\C/C=C\C/C=C\C/C=C\CCC(=O)O [Docosahexaenoic acid] | 130 | – | –
22 | CCCC/C=C\CCCCCCCC(=O)O [Myristoleic acid] | 63 | 1.8 | –
23 | CCCCC[C@H](O)/C=C/[C@H]1C=CC(=O)[C@@H]1C/C=C\CCCC(=O)O [Prostaglandin A2] | 420 | – | decrease in PMPMEase inhibitory potency relative to AA (PMPMEase [1]): over 63 fold
24 | CCCCCCCCCC(=O)O [Decanoic acid] | > 1000 | > 28 | –
25 | CCCCCCCC/C=C\CCCCCCCC(=O)O [Oleic acid] | 53 | 1.5 | –
